High-throughput results as filed in PubChem BioAssay.
Most compounds without a hit are left out; they make up all but 1.2% or so of the library.
ASAP1 inh: inhibitors of human ASAP1 ArfGAP activity, primary screen, biochemical, fluorescence polarization; Arf-GAP with SH3 domain, ANK repeat and PH domain-containing protein 1 (Homo sapiens), …; ASAP1-stimulated ARF1 GTP hydrolysis, GDP FP detection; inhibition, % at 16.5 µM; 360,000 tested, 0.19% active; in the data active = inhibition above about 25%
Rin1 Abl inh: inhibitors of Rin1-Abl protein binding, primary screen, biochemical, TR-FRET | inhibition, % at 7.35 µM | AID 588664, 2011 | Tyrosine-protein kinase ABL1 (Homo sapiens) + Ras and Rab interactor 1 (Homo sapiens), … | 360,000 tested, 0.4% active; in the data active = inhibition above about 5%, passing the limit was not always enough
ARFGAP1 inh: inhibitors of rat ARFGAP1 GAP activity, primary screen, biochemical, fluorescence polarization, GDP tracer; inhibition, % at 16.5 µM; 360,000 tested, 0.26% active; Arfgap1-stimulated ARF1 GTP hydrolysis, GDP FP detection; ADP-ribosylation factor GTPase-activating protein 1 (Rattus norvegicus), Q62848;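 active = inhibition above a per-plate limit, mean inhibition of low control wells plus 3 SD, cut at about 25% in these data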
Target sequence (Q62848 1-136 limits assumed): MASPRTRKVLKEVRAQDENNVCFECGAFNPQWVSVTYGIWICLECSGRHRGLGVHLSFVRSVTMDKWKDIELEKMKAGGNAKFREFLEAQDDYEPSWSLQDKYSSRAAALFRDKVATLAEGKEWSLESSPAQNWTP
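Material: rat Arfgap1 catalytic domain, aa 1-136; also added: human ARF1(Δ1-17)-GTP substrate; compound dosing: one concentration, 16.5 µM, DMSO 1.26%; incubation: GTP hydrolysis reaction 2 h at 25 °C; measured by: Tracer-displacement fluorescence polarization with EDTA stop, 620/688 nm; evaluation: % inhibition from polarization; repeats: one replicate per compound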
GalR3 antag: GalR3 antagonists in HEK293 cells, primary screen, cell-based, fluorescence readout; Galanin receptor type 3 (Homo sapiens), O60755; HEK293 GalR3-CNG cAMP membrane potential fluorescence; galR3 body fused to GalR1 C-terminus; inhibition, % at 3 µM; 360,000 tested, 0.44% active; AID 651719, 2012;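 active = inhibition above the screen-wide average plus 3 SD, cut at about 13% in these data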;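 note: forskolin and galanin both at EC90 stimulate the cells; cAMP rise reported by CNG channel membrane potential dye signal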
Target sequence (O60755 1-299 limits assumed): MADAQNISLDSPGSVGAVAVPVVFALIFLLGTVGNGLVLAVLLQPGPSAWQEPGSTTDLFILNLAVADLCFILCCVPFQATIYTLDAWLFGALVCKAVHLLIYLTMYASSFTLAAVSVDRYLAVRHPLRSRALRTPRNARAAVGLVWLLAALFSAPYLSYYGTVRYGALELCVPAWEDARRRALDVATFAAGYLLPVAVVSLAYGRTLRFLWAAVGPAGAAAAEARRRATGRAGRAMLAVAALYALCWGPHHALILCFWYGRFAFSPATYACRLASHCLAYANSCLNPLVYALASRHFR
GalR3 conf: GalR3 antagonist hit confirmation, cell-based, fluorescence, triplicate; shares compounds with GalR3 antag; HEK293 GalR3 CNG cAMP biosensor, membrane potential fluorescence; galR3 fused to GalR1 carboxy tail; challenged with forskolin and galanin at EC90; inhibition, % at 3 µM; 1,600 tested, 59% active;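 active = inhibition above the primary screen's cutoff, the mean inhibition of all screened compounds plus 3 SD, cut at about 13% in these data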
CNG parental: nonspecific cAMP agonists in parental HEK-CNG cells, counter-screen for GalR3 antagonist project, cell-based, fluorescence, high throughput; 1,600 tested, 10% active; shares compounds with GalR3 antag; HEK293-CNG parental cells, cAMP membrane potential fluorescence; normalised: DMSO wells 0%, forskolin wells 100%; activation, % at 3 µM; in the data active = activation above about 1.3%
Hits are given with their value.

How did COc1cc(/C=N/S(=O)(=O)c2ccccc2)cc(OC)c1O do in these assays?
ASAP1 inh: inactive; Rin1 Abl inh: inactive; ARFGAP1 inh: inactive; GalR3 antag: 14.5; GalR3 conf: inactive; CNG parental: inactive

What do the screens show for `O=C(COc1ccc2ccccc2c1)Nc1ccncc1`?
ASAP1 inh: inactive; Rin1 Abl inh: inactive; ARFGAP1 inh: inactive; GalR3 antag: 66.2; GalR3 conf: 72.8; CNG parental: inactive

How did CC1(C)Cc2c(c(N3CCOCC3)nc3sc4c(=O)[nH]cnc4c23)CS1 do in these assays?
ASAP1 inh: inactive; Rin1 Abl inh: inactive; ARFGAP1 inh: inactive; GalR3 antag: inactive

How did CC(=O)N/C(=C/c1ccc2c(c1)OCO2)C(=O)NC(Cc1ccccc1)C(=O)O (stereo not given) do in these assays?
ASAP1 inh: inactive; Rin1 Abl inh: inactive; ARFGAP1 inh: inactive; GalR3 antag: 15.9; GalR3 conf: inactive; CNG parental: inactive

What do the screens show for `O=C(C[n+]1ccc(C(=O)NCc2ccccc2)cc1)c1ccc(F)cc1`?
ASAP1 inh: inactive; ARFGAP1 inh: inactive; GalR3 antag: inactive

How did COc1ccc(CCNc2ccc(N3C(=O)CC(C)C3=O)cc2[N+](=O)[O-])cc1 (stereo not given) do in these assays?
ASAP1 inh: inactive; Rin1 Abl inh: inactive; ARFGAP1 inh: inactive; GalR3 antag: inactive

What do the screens show for `COc1ccc(C2NCCc3c2[nH]c2ccccc32)cc1COc1ccc(F)cc1` (stereo not given)?
ASAP1 inh: inactive; Rin1 Abl inh: inactive; ARFGAP1 inh: inactive; GalR3 antag: inactive

Results for CCCCNC(=O)c1ccc2nc(-c3ccco3)c(-c3ccco3)nc2c1 ?
ASAP1 inh: inactive; Rin1 Abl inh: inactive; ARFGAP1 inh: inactive; GalR3 antag: inactive

Results for COc1ccc(NC(=O)C(c2ccc(C)cc2)N(C)C(=O)c2ccc(=O)[nH]c2)cc1 (stereo not given) ?
ASAP1 inh: inactive; Rin1 Abl inh: inactive; ARFGAP1 inh: inactive; GalR3 antag: 13; GalR3 conf: inactive; CNG parental: inactive

Results for CCCc1cc(-c2[nH]ncc2-c2ccc(C(=O)OCC)o2)c(O)cc1O ?
ASAP1 inh: inactive; Rin1 Abl inh: inactive; ARFGAP1 inh: inactive; GalR3 antag: 31; GalR3 conf: 17; CNG parental: inactive

What do the screens show for `O=C(C(=O)N1CCC(CNS(=O)(=O)c2cccc(C(F)(F)F)c2)CC1)c1cc2ccccc2o1`?
ASAP1 inh: inactive; ARFGAP1 inh: inactive; GalR3 antag: inactive

Results for COC(=O)c1sc(N2C(=O)C(O)=C(C(=O)c3ccc(C)o3)C2c2ccc(OC)c(OC)c2)nc1C (stereo not given) ?
ASAP1 inh: inactive; Rin1 Abl inh: inactive; ARFGAP1 inh: inactive; GalR3 antag: 36; GalR3 conf: inactive; CNG parental: inactive

How did Cc1cc(C(=O)CSc2nc(N)cc(=O)[nH]2)c(C)n1-c1ccc(OC(F)F)cc1 do in these assays?
ASAP1 inh: inactive; Rin1 Abl inh: inactive; ARFGAP1 inh: inactive; GalR3 antag: 14.4; GalR3 conf: 97.9; CNG parental: inactive

How did COc1ccccc1NC(=O)CSC1=NC(=O)C(Cc2ccccc2)C(=O)N1 (stereo not given) do in these assays?
ASAP1 inh: inactive; Rin1 Abl inh: inactive; ARFGAP1 inh: inactive; GalR3 antag: 13; GalR3 conf: inactive; CNG parental: inactive

How did COc1ccc(-c2nnc(N3CCC(C)CC3)c3ccccc23)cc1 do in these assays?
ASAP1 inh: inactive; Rin1 Abl inh: inactive; ARFGAP1 inh: inactive; GalR3 antag: inactive

What do the screens show for `CCOC(=O)c1sc(N2C(=O)C(O)=C(C(=O)c3ccc(C)o3)C2c2ccc(OC)c(OC)c2)nc1C` (stereo not given)?
ASAP1 inh: inactive; Rin1 Abl inh: inactive; ARFGAP1 inh: inactive; GalR3 antag: 34; GalR3 conf: 15; CNG parental: inactive
